Consider twelve compounds from ChEMBL document CHEMBL3608250, “Fragment-Based Discovery of Potent and Selective DDR1/2 Inhibitors” (ACS Med Chem Lett, 2015).

By IC50 is commonly meant the concentration at which inhibition is half-maximal. One may read the inhibition as the drop in the measured response relative to a control, in per cent. What is called half-life is the time needed for the level to fall by half in the phase considered. The low end stands for rapid decline, the high end for slow decline. The bioavailability is dose-corrected exposure relative to a reference, in per cent. Read a low bioavailability as poor availability. Usually EC50 stands for the concentration giving half of the maximal effect.

Positions count from the first letter of the chain named. Calls of active or inactive are those of the source.

The target in series [1] is T1, Discoidin domain-containing receptor 2 (Homo sapiens, UniProt Q16832).
T1 sequence (Q16832 whole entry): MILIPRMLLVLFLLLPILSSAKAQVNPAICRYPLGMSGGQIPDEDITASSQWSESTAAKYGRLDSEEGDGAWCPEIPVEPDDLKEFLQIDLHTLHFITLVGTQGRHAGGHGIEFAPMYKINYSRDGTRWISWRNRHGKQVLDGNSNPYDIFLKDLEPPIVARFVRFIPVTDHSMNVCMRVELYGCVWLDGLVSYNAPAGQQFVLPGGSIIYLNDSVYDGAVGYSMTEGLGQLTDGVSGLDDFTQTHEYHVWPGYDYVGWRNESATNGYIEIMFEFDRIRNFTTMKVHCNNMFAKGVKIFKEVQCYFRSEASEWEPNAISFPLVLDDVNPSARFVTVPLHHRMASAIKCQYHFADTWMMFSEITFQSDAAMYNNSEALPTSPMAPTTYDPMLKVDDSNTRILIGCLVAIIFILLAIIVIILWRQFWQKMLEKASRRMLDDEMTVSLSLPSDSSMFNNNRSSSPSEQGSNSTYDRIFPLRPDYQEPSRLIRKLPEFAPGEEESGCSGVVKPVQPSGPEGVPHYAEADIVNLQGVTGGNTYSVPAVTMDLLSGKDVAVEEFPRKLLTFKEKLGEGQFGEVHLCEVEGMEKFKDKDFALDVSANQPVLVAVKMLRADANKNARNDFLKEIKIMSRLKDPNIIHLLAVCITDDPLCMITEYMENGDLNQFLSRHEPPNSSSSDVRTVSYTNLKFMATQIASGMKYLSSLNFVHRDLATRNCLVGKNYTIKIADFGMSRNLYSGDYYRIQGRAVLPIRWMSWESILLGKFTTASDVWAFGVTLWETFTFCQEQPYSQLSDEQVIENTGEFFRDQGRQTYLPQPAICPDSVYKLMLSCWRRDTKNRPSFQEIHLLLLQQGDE
The series can be described thus: Inhibition of DDR2 (unknown origin) after 1 hr by time resolved fluorescence method.

Series [2] has as its target T2, Epithelial discoidin domain-containing receptor 1 (Homo sapiens, UniProt Q08345). The series can be described thus: Inhibition of DDR1 (unknown origin) after 1 hr by time resolved fluorescence method.
The target of series [3] is T3, Mast/stem cell growth factor receptor Kit (Homo sapiens, UniProt P10721). The series can be described thus: Inhibition of c-Kit (unknown origin) using biotinylated HER2 peptide as substrate at 10 uM by time resolved fluorescence method.
In series [4] the target is T4, Discoidin domain-containing receptor 2 (Homo sapiens) (UniProt Q16832).
T4 sequence (whole entry): T1 sequence (Q16832 whole entry)
Description: Inhibition of collagen I-induced DDR2 (unknown origin) phosphorylation expressed in HEK293 cells at 0.1 to 1 uM after 16 hrs by Western blotting. The format is cell-based. In short, it runs like this: (§1)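 HEK293 cells stably transfected with either wild-type DDR2 or the I638F mutant, giving DDR2 overexpression. Cells were left unstimulated or stimulated with collagen I and treated with compound. DDR2 tyrosine phosphorylation (pY) was read out by immunoblot.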
In general terms: Immunoblotting shows a protein as a band on a membrane.

Series [5] can be described thus: Antiproliferative activity against human NCI-H2286 cells expressing DDR2 mutant after 72 hrs by alamar blue assay. The format is functional, cell-based. The note with it: NCI-H2286, 72 h. Background: Alamar Blue is a resazurin reagent that responds to reducing activity.
Series [6] concerns T5, Discoidin domain-containing receptor 2 (Homo sapiens), Q16832 [I638F].
T5 sequence (whole entry): T1 sequence (Q16832 whole entry) with I638F
Description: Inhibition of collagen I-induced DDR2 I638F mutant (unknown origin) phosphorylation expressed in HEK293 cells at 0.1 to 1 uM after 16 hrs by Western blotting. It is filed as cell-based. In short, it runs like this: as §1

The target in series [7] is Proto-oncogene tyrosine-protein kinase Src (Homo sapiens) (UniProt P12931). The series can be described thus: Inhibition of c-Src (unknown origin) using biotinylated HER2 peptide as substrate at 10 uM by time resolved fluorescence method.
Series [8] concerns the target T3, Mast/stem cell growth factor receptor Kit. The series can be described thus: Inhibition of c-Kit (unknown origin) using biotinylated HER2 peptide as substrate by time resolved fluorescence method.
Series [9] is described as follows: Half life in Balb/C mouse at 1 mg/kg, iv and 5 mg/kg, po. It is filed as ADME, organism-based. The conditions noted are these: in vivo.
In series [10] the target is T2, Epithelial discoidin domain-containing receptor 1. Description: Inhibition of DDR1 (unknown origin) at 0.005 uM after 1 hr by time resolved fluorescence method.
Series [11] is described as follows: Clearance in Balb/C mouse at 1 mg/kg, iv and 5 mg/kg, po. The format is ADME, organism-based. The note with it: in vivo.
A short description of series [12]: Volume of distribution at steady state in Balb/C mouse at 1 mg/kg, iv and 5 mg/kg, po. It is filed as ADME, organism-based. The conditions noted are these: in vivo, read-out: Vdss.
The nature of series [13]: Oral bioavailability in Balb/C mouse at 5 mg/kg. The format is ADME, organism-based. The note with it: in vivo.
The target in series [14] is T2, Epithelial discoidin domain-containing receptor 1. Description: Inhibition of DDR1 (unknown origin) at 0.0015 uM after 1 hr by time resolved fluorescence method.
The nature of series [15]: Antiproliferative activity against human HCC366 cells expressing DDR2 mutant after 72 hrs by alamar blue assay. It is filed as functional, cell-based. The conditions noted are these: HCC366, 72 h.
Series [16] deals with T1, Discoidin domain-containing receptor 2. The series can be described thus: Inhibition of collagen I-induced DDR2 (unknown origin) phosphorylation expressed in HEK293 cells after 16 hrs by mesoscale discovery assay. The format is cell-based. In a few lines: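 HEK293 cells stably transfected to overexpress DDR2 (wild type or I638F mutant lines were generated), then stimulated with collagen I. Tyrosine-phosphorylated DDR2 was measured by MesoScale Discovery immunoassay and an EC50 was derived from the concentration–response.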

Series [17] deals with Proto-oncogene tyrosine-protein kinase Src (Homo sapiens) (UniProt P12931). Description: Inhibition of c-Src (unknown origin) using biotinylated HER2 peptide as substrate at 3 uM by time resolved fluorescence method.
For series [18] the target is unchanged. The series can be described thus: Inhibition of c-Src (unknown origin) using biotinylated HER2 peptide as substrate at 100 uM by time resolved fluorescence method.
Series [19] has as its target T3, Mast/stem cell growth factor receptor Kit. Description: Inhibition of c-Kit (unknown origin) using biotinylated HER2 peptide as substrate at 3 uM by time resolved fluorescence method.
The target in series [20] is T4, Discoidin domain-containing receptor 2 (Homo sapiens). Description: Inhibition of DDR2 (unknown origin) at 100 uM after 1 hr by time resolved fluorescence method.
Series [21] deals with T3, Mast/stem cell growth factor receptor Kit. The conditions noted are these: 0.003 uM.

Proto-oncogene tyrosine-protein kinase Src (Homo sapiens), sequence (P12931 2-536 limits assumed): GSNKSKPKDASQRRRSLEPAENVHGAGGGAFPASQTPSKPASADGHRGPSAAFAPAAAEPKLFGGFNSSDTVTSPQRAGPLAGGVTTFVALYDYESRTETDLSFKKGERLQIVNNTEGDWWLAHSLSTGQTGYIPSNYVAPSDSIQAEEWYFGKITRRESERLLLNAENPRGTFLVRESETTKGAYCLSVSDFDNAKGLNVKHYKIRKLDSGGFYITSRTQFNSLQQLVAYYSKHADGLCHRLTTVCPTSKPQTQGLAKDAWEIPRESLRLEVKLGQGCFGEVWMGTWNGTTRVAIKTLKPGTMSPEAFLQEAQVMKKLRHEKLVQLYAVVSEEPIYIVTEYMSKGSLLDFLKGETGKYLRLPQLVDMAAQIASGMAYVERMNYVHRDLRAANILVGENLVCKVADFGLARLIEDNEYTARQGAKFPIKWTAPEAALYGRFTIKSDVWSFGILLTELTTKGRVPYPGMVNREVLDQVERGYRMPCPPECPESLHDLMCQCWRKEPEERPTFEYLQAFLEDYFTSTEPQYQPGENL
T2 sequence (Q08345 whole entry, the tested form may be a part): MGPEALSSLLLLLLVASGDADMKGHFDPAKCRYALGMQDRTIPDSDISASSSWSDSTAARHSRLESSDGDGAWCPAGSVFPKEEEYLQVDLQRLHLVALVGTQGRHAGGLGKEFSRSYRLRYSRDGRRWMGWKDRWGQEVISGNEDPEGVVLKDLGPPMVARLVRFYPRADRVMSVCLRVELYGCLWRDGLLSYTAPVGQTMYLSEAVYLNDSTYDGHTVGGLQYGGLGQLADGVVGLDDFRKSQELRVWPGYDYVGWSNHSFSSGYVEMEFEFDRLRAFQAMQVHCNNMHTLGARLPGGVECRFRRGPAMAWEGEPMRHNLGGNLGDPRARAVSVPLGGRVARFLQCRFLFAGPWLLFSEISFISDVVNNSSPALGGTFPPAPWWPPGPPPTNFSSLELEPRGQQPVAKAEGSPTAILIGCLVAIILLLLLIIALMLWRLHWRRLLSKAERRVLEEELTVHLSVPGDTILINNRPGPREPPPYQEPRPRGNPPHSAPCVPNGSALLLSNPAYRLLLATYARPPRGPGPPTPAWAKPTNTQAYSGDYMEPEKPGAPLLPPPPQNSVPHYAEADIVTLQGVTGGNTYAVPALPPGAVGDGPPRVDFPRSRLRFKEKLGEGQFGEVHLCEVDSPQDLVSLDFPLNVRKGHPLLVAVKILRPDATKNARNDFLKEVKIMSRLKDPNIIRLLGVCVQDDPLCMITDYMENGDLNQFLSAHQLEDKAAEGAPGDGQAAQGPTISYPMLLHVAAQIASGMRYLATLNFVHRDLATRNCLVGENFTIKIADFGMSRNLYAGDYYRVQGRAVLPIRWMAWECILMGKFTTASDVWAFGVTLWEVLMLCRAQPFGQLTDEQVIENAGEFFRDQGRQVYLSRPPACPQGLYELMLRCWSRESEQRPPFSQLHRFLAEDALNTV
T3 sequence (P10721 whole entry, the tested form may be a part): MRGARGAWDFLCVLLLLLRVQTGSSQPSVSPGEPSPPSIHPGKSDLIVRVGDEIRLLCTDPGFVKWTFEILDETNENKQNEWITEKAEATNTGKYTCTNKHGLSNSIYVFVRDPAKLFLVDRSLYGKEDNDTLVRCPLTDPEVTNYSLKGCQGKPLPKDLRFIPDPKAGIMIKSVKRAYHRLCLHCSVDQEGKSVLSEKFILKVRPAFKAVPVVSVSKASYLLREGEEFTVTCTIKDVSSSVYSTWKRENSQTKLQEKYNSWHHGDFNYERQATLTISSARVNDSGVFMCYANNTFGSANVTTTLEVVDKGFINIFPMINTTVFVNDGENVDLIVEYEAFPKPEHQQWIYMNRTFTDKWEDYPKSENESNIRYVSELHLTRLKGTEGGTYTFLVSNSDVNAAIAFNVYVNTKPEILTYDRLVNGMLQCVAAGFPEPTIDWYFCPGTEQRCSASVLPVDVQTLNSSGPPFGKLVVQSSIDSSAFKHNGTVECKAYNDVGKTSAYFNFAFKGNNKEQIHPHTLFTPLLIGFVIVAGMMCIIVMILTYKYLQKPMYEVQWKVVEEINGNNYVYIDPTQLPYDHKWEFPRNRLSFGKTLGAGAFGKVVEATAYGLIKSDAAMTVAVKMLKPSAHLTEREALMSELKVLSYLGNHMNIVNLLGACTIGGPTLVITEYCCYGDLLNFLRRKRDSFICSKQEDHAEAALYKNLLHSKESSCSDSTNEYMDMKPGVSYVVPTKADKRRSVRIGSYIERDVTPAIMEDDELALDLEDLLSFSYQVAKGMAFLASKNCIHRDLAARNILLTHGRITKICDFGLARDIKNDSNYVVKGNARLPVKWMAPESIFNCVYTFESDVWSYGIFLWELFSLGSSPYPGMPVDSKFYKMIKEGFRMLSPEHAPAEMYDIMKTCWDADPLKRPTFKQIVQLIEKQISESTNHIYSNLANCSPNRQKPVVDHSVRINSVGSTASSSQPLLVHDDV

As for `Cc1ccc([C@@H](C)NC(=O)Nc2ccccc2)cc1NC(=O)c1cnc2ccccn12`, the results for the IC50 in [1] and in [2] were 1300 nM and 1500 nM, respectively. Moreover, the inhibition in [3] turned out to be 47%.

As to `Cc1cn(-c2cc(NC(=O)c3ccc(C)c(Nc4nccc(-c5cccnc5)n4)c3)cc(C(F)(F)F)c2)cn1` [NILOTINIB], the inhibition result in series [4] and in [6] was “Active” in each case. The compound further yielded an IC50 in series [5] of 1800 nM.

Consider `Cc1ccc([C@H](C)NC(=O)Nc2ccccc2)cc1NC(=O)c1cnc2ccccn12`, for which the results for the IC50 in series [1], in series [2] and in [8] were 8.1 nM, 6 nM and 310 nM, respectively. This compound also showed an inhibition in [7] of 4%.

Consider `Cc1ccc([C@H](C)Nc2nc3cc(F)ccc3o2)cc1NC(=O)c1cnc2ccccn12`, for which the IC50 worked out at 6.1 nM in series [1] and 160 nM in series [8]. Further, in series [9], the half-life is 1.8 h. Besides, the inhibition in [7] was 52%; in series [10], 59%. Also, the clearance in [11] amounted to 16.6 mL/min/kg. Moreover, in series [12], the Vd was 1.9 L/kg. In series [13], the bioavailability came to 97%.

Regarding `Cc1ccc(CNC(=O)Nc2ccccc2)cc1NC(=O)c1cnc2ccccn12`, the IC50 in series [1] was 8.2 nM; in [8], 9.8 nM. Also, the inhibition in series [7] worked out at 54%.

As for `CN1CCN(CCOc2cc(OC3CCOCC3)c3c(Nc4c(Cl)ccc5c4OCO5)ncnc3c2)CC1`, the inhibition result in series [4] and in series [6] was “Active” each time.

Consider `Cc1ccc([C@H](C)NC(=O)Nc2cccc(F)c2)cc1NC(=O)c1cnc2ccccn12`, for which the values for the IC50 in [1] and in [8] were 4.5 nM and 140 nM, respectively. Besides, the results for the inhibition in [14] and in [7] were 54% and 22%, respectively.

For `Cc1ccc(CNC(=O)Nc2cccc(F)c2)cc1NC(=O)c1cnc2ccccn12`, the IC50 in series [1] was 3.3 nM; in series [15], more than 10000 nM; in series [5], more than 10000 nM; in [8], 19 nM. Further, the inhibition result in series [4] and in series [6] was “Active” throughout. The inhibition in series [14] was determined as 54%; in series [17], 40%. The half-life in series [9] was 0.83 h. In series [16], this compound gave an EC50 of 8.7 nM. For the same compound, in [11], the clearance was found to be 7.65 mL/min/kg. Further, the Vd in series [12] worked out at 0.42 L/kg. This compound displayed a bioavailability in series [13] of 62%.

Regarding `O=C(NCc1cccc(NC(=O)c2cnc3ccccn23)c1)Nc1ccccc1`, the IC50 turned out to be 280 nM in series [1], 150 nM in series [2] and 180 nM in series [8]. For the same compound, the inhibition in series [18] is 63%.

Compound `Cc1ccc([C@H](C)NC(=O)c2cccc(C(F)(F)F)c2)cc1NC(=O)c1cnc2ccccn12` yielded an IC50 in [1] of 5.8 nM. In addition, the inhibition was 44% in series [14], 48% in series [7] and 49% in series [19]. In [9], this compound gave a half-life of 1.4 h. This compound gave a clearance in [11] of 2.99 mL/min/kg. The Vd in [12] stood at 0.31 L/kg. In addition, in series [13], the bioavailability amounted to 55%.

Turning to `O=C(NCc1cccnc1)Nc1ccccc1Cl`, the inhibition in [20] came to 32%. This compound returned an IC50 in [2] of more than 100000 nM.

Consider `Cc1nc(Nc2ncc(C(=O)Nc3c(C)cccc3Cl)s2)cc(N2CCN(CCO)CC2)n1` [DASATINIB], for which the IC50 in series [15] amounted to 29 nM; in series [5], 32 nM. Moreover, the inhibition in series [14] came to 40%; in series [21], 90%.
